Compound activity deposited in PubChem BioAssay by The Scripps Research Institute Molecular Screening Center.
Shown are actives, neighbours in structure and some others; about 1.9% of the full set was active somewhere.
PLC-gamma1 inh: blocks human PLC-gamma1 enzyme activity; AID 720700; P19174; inhibition, % at 12.2 µM; purified PLC-gamma1, fluorogenic substrate, fluorescence; hit rate 0.84% among 370,000; in the data active = inhibition above about 9.5%
ARFGAP1 inhibitor: rat ARFGAP1 inhibition | AID 651572 | hit rate 0.26% among 360,000 | Q62848 | Arfgap1-stimulated ARF1 GTP hydrolysis, GDP FP detection | inhibition, % at 16.5 µM;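 active = inhibition above a per-plate limit, mean inhibition of low control wells plus 3 SD, cut at about 25% in these data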;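 also: 0% = DMSO wells with enzyme and 100% = wells lacking Arfgap1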
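Material: truncated rat Arfgap1 GAP domain; Incubation: compound-enzyme preincubation 20 min, reaction 120 min, detection 60 min, 25 °C; Read-out: percent inhibition of Arfgap1-stimulated GTP hydrolysis; Technique: FP, GDP Alexa 633 tracer displaced from anti-GDP antibody, 620/688 nm; Controls: No-Arfgap1 wells (100%) versus DMSO full-reaction wells (0%); Replication: single well per compound.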
HGIII-sPLA2 inh: Inhibits HGIII-sPLA2 liposome hydrolysis, primary screen | Q9NZ20 | QFRET BODIPY PC-A2 liposome hydrolysis, fluorescence | inhibition, % at 12.2 µM | hit rate 0.56% among 370,000 | AID 743126;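 active = inhibition above mean plus 3 SD of compounds lying within the high and low control bounds, cut at about 19% in these data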;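 also: 0% = median of test compound wells and 100% = no enzyme DMSO wells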
PLCb3 inh: PLC-beta3 (human) inhibition, primary screen. inhibition, % at 12.2 µM. hit rate 0.18% among 370,000. Q01970. Purified PLC-beta3, fluorogenic substrate, fluorescence;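 also: 0% = median of compound wells on plate and 100% = full blocker control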
ASAP1 GAP inh: ASAP1 ArfGAP inhibition | ASAP1-stimulated ARF1 GTP hydrolysis, GDP FP detection | inhibition, % at 16.5 µM | hit rate 0.19% among 360,000; in the data active = inhibition above about 25%;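 also: 0% = vehicle with enzyme and substrate and 100% = no enzyme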
PLCg1 ctr: PLC-gamma1 inhibition, counter-screen for PLC-beta3 hits. hit rate 3.1% among 3,300. shares compounds with PLC-gamma1 inh. inhibition, % at 12.3 µM. AID 743258. purified PLC-gamma1, fluorogenic substrate, fluorescence; in the data active = inhibition above about 9.5%
PLCbeta3 conf: confirmation of human PLC-beta3 inhibitors | AID 743261 | purified PLC-beta3, fluorogenic substrate fluorescence | hit rate 1% among 3,300 | shares compounds with PLC-gamma1 inh | inhibition, % at 12.3 µM
* = called active by the depositor; nt = no result given. Rule as the data show it, unless noted: active = inhibition above about 11%; inactive = the rest.

SMILES | PLC-gamma1 inh | ARFGAP1 inhibitor | HGIII-sPLA2 inh | PLCb3 inh | ASAP1 GAP inh | PLCg1 ctr | PLCbeta3 conf
COc1ccc(S[C@]2(C(=O)N(C)C)CC(=O)N(S(=O)(=O)c3ccc(F)cc3)[C@@H]2c2ccc(OC)cc2)cc1 | 0 | nt | 2 | -1 | nt | nt | nt
Cc1ccc(NC(=O)Cn2c(=O)oc3ccccc32)cc1 | 1 | -3 | -3 | -10 | -14 | nt | nt
Nc1[nH]c(C(=O)c2ccccc2)c(-c2ccncc2)c1C(=O)NC1CC1 | 10* | 6 | 5 | 2 | 4 | -6 | -3
COc1ccc(CN2CCC(C(N)=O)CC2)cc1OCc1ccccc1 | 4 | 0 | 16 | -5 | -9 | nt | nt
Nn1c(SCc2cn3cc(Cl)ccc3n2)nnc1-c1ccncc1 | 11* | -8 | -1 | -8 | -12 | -6 | -3
O=C(Nc1cccc(S(=O)(=O)NCc2ccco2)c1)c1cc(-c2ccc(F)cc2)nc2ccccc12 | -18 | 8 | -22 | -20 | 7 | nt | nt
CC(C)N1CCCCC(NC(=O)c2cccc(F)c2)C1=O (stereo not given) | 1 | nt | 3 | 3 | nt | nt | nt
CC(=O)Nc1ccc(NC(=O)CSc2nc(N)c(NC(=O)c3ccco3)c(=O)[nH]2)cc1 | 12* | -3 | 7 | -4 | -4 | -2 | 3
COc1cccc(SCc2noc(C(=O)NCCN(C)C)c2C(=O)NCCN(C)C)c1 | 9.7* | 9 | 16 | 8 | 7 | -4 | -2
CC(C)=CCN1CCN(Cc2nc(C(C)C)cs2)CC1CCO (stereo not given) | -1 | 6 | -6 | 2 | 6 | nt | nt
CC(=O)c1c(C)nc2ccc([N+](=O)[O-])cc2c1-c1ccccc1 | 14* | 4 | 10 | 5 | -5 | 0 | 2
Cc1nn(CC(=O)O)c(C)c1C | 3 | -8 | 3 | 1 | 8 | nt | nt
CCC(=O)Nc1cccc2ccccc12 | 11* | 4 | 11 | -3 | 0 | 6 | 3
O=C(O)CCSc1nnc(COc2ccc([N+](=O)[O-])cc2)n1-c1ccccc1 | 11* | -7 | 4 | -3 | -16 | 0 | 2
CCOC(=O)Cn1cc(CN2CCS(=O)(=O)N(Cc3ccccc3)C(C(=O)OC)C2)nn1 (stereo not given) | -2 | nt | 6 | -2 | nt | nt | nt
C=CCN(C)CC#Cc1ccc(C)cc1 | 0 | nt | 13 | -2 | nt | nt | nt
O=C(Nc1ccc2c(c1)OCCO2)c1cccc(Cl)c1 | -1 | 6 | 0 | -8 | 1 | nt | nt
CCn1c2ccccc2c2cc(NC(=O)COC(=O)c3cccc(F)c3)ccc21 | -1 | nt | 3 | 1 | nt | nt | nt
COC(=O)CCC(=O)N1CCC(CCC(=O)NCc2ccc(F)cc2)CC1 | 13* | 15 | 2 | -3 | 8 | -4 | -5
COCCNC(=O)c1onc(CSc2cccc(OC)c2)c1C(=O)O | -1 | -15 | 4 | 0 | -4 | nt | nt
Cc1ccc(Cn2nnc3c(=O)[nH]c(C4CCN(S(=O)(=O)c5ccc(F)cc5)CC4)nc32)cc1 | 9.8* | 5 | -58 | 0 | -4 | -3 | -3
CCNC(=O)Nc1ccc2c(c1)C(=O)N(C)[C@H]1CC[C@H](CC(=O)N[C@H](C)c3ccccc3)O[C@@H]1CO2 | 9.5* | nt | -26 | 7 | nt | 11* | 12*
O=C(NCCc1ccccc1)C1CCN(S(=O)(=O)c2cccs2)CC1 | 9.8* | 8 | 3 | 9 | 19 | -6 | -4
Cc1ccccc1N1CCN(C(=O)COc2cc(=O)n(C)c3ccccc23)CC1 | 5 | nt | 7 | 4 | nt | nt | nt
O=C1NC(=O)/C(=C\c2ccc(Br)o2)S1 | 15* | 16 | 2 | -25 | 1 | -13 | -16
